Laboratory results taken from ChEMBL document CHEMBL5724801, “EUbOPEN Chemogenomics Library - Multiplex” (2024).
“And” between values parts separate entries of the source, which are not always exact repeats. Equal entries are not always repeated.

Test system: U2OS
Assay: Multiplex assay against U2OS
Format: toxicity, cell-based
Settings: human
Summary of the method: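 Tubulin, mitochondrial-mass and membrane-permeability phenotypes are per cents of healthy-nucleus cells. Cells were gated by CellPathfinder machine learning into Hoechst high-intensity objects or normal cells, normal cells into healthy, pyknosed or fragmented nuclei, and pyknosed cells into mitotic or apoptotic. Before that, live cells stained at seeding with Hoechst33342, BioTracker Green Microtubule Cytoskeleton Dye, MitoTracker Red and Annexin V Alexa Fluor 680 were imaged on a CQ1 microscope at 37°C and 5% CO2 after compound addition.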

[1] = 12 h, 1 µM, compound concentration 1 uM
[2] = 12 h, 10 µM, compound concentration 10 uM
[3] = 24 h, 1 µM, compound concentration 1 uM
[4] = 24 h, 10 µM, compound concentration 10 uM
[5] = 48 h, 1 µM, compound concentration 1 uM
[6] = 48 h, 10 µM, compound concentration 10 uM

Structure (SMILES): O=C(Nc1c[nH]nc1-c1nc2cc(CN3CCOCC3)ccc2[nH]1)NC1CC1 [AT-9283]
- Population Apoptotic (%) [1]: 27.91% and 52.63%
- Population Fragmented Nuclei (%) [1]: 2.75% and 2.61%
- Population Healthy Nuclei (%) [1]: 85.4% and 84.97%
- Population Hoechst High Intensity Objects (%) [1]: 0%
- Population Membrane Permeable-Phenotype (%) [1]: 0.65% and 3.85%
- Population Mitochondria Different-Phenotype (%) [1]: 0.32% and 9.23%
- Population Mitotic Cells (%) [1]: 72.09% and 47.37%
- Population Normal (%) [1]: 100%
- Population Pyknosed Nuclei (%) [1]: 11.85% and 12.42%
- Population Tubulin-Different-Phenotype (%) [1]: 1.29% and 0%
- Total Cell Count [1]: 363 and 153
- Population Apoptotic (%) [2]: 43% and 36.73%
- Population Fragmented Nuclei (%) [2]: 6.56% and 13.38%
- Population Healthy Nuclei (%) [2]: 60.66% and 52.11%
- Population Hoechst High Intensity Objects (%) [2]: 0% and 0.7%
- Population Membrane Permeable-Phenotype (%) [2]: 1.62% and 5.41%
- Population Mitochondria Different-Phenotype (%) [2]: 0% and 14.86%
- Population Mitotic Cells (%) [2]: 57% and 63.27%
- Population Normal (%) [2]: 100% and 99.3%
- Population Pyknosed Nuclei (%) [2]: 32.79% and 34.51%
- Population Tubulin-Different-Phenotype (%) [2]: 2.16% and 2.7%
- Total Cell Count [2]: 305 and 143
- Population Apoptotic (%) [3]: 38.27% and 55.56%
- Population Fragmented Nuclei (%) [3]: 5.31% and 3.57%
- Population Healthy Nuclei (%) [3]: 73.21% and 75%
- Population Hoechst High Intensity Objects (%) [3]: 0%
- Population Membrane Permeable-Phenotype (%) [3]: 0.72% and 3.17%
- Population Mitochondria Different-Phenotype (%) [3]: 0% and 7.94%
- Population Mitotic Cells (%) [3]: 61.73% and 44.44%
- Population Normal (%) [3]: 100%
- Population Pyknosed Nuclei (%) [3]: 21.49% and 21.43%
- Population Tubulin-Different-Phenotype (%) [3]: 1.81% and 0%
- Total Cell Count [3]: 377 and 168
- Population Apoptotic (%) [4]: 50.29% and 58.51%
- Population Fragmented Nuclei (%) [4]: 11.38% and 13.89%
- Population Healthy Nuclei (%) [4]: 28.28% and 20.83%
- Population Hoechst High Intensity Objects (%) [4]: 0.34% and 1.37%
- Population Membrane Permeable-Phenotype (%) [4]: 4.88% and 10%
- Population Mitochondria Different-Phenotype (%) [4]: 0% and 10%
- Population Mitotic Cells (%) [4]: 49.71% and 41.49%
- Population Normal (%) [4]: 99.66% and 98.63%
- Population Pyknosed Nuclei (%) [4]: 60.34% and 65.28%
- Population Tubulin-Different-Phenotype (%) [4]: 10.98% and 3.33%
- Total Cell Count [4]: 291 and 146
- Population Apoptotic (%) [5]: 55.84% and 65.43%
- Population Fragmented Nuclei (%) [5]: 5.53% and 3.43%
- Population Healthy Nuclei (%) [5]: 57.45% and 50.29%
- Population Hoechst High Intensity Objects (%) [5]: 0.24% and 0.57%
- Population Membrane Permeable-Phenotype (%) [5]: 4.6% and 11.36%
- Population Mitotic Cells (%) [5]: 44.16% and 34.57%
- Population Normal (%) [5]: 99.76% and 99.43%
- Population Pyknosed Nuclei (%) [5]: 37.02% and 46.29%
- Population Tubulin-Different-Phenotype (%) [5]: 11.3% and 13.64%
- Total Cell Count [5]: 417 and 176
- Population Apoptotic (%) [6]: 69.51% and 86%
- Population Fragmented Nuclei (%) [6]: 9.83% and 10.61%
- Population Healthy Nuclei (%) [6]: 14.58% and 13.64%
- Population Hoechst High Intensity Objects (%) [6]: 0.34% and 0%
- Population Membrane Permeable-Phenotype (%) [6]: 27.91% and 11.11%
- Population Mitochondria Different-Phenotype (%) [6]: 0% and 5.56%
- Population Mitotic Cells (%) [6]: 30.49% and 14%
- Population Normal (%) [6]: 99.66% and 100%
- Population Pyknosed Nuclei (%) [6]: 75.59% and 75.76%
- Population Tubulin-Different-Phenotype (%) [6]: 58.14% and 50%
- Total Cell Count [6]: 296 and 132

Structure (SMILES): CC(C)C[C@H](CO)Nc1nc(S[C@@H](C)c2ccccc2)nc2nc(N)sc12 [AZD-8797]
- Population Apoptotic (%) [1]: 83% and 100%
- Population Fragmented Nuclei (%) [1]: 20% and 12%
- Population Healthy Nuclei (%) [1]: 65% and 82%
- Population Hoechst High Intensity Objects (%) [1]: 3% and 0%
- Population Membrane Permeable-Phenotype (%) [1]: 5%
- Population Mitochondria Different-Phenotype (%) [1]: 1% and 5%
- Population Mitotic Cells (%) [1]: 16% and 0%
- Population Normal (%) [1]: 96% and 100%
- Population Pyknosed Nuclei (%) [1]: 14% and 5%
- Population Tubulin-Different-Phenotype (%) [1]: 2% and 3%
- Total Cell Count [1]: 177 and 95
- Population Apoptotic (%) [2]: 63% and 78%
- Population Fragmented Nuclei (%) [2]: 21% and 9%
- Population Healthy Nuclei (%) [2]: 56% and 79%
- Population Hoechst High Intensity Objects (%) [2]: 4% and 2%
- Population Membrane Permeable-Phenotype (%) [2]: 30% and 10%
- Population Mitochondria Different-Phenotype (%) [2]: 12% and 16%
- Population Mitotic Cells (%) [2]: 36% and 21%
- Population Normal (%) [2]: 95% and 97%
- Population Pyknosed Nuclei (%) [2]: 22% and 10%
- Total Cell Count [2]: 222 and 135
- Population Apoptotic (%) [3]: 81% and 83%
- Population Fragmented Nuclei (%) [3]: 20% and 17%
- Population Healthy Nuclei (%) [3]: 68% and 77%
- Population Hoechst High Intensity Objects (%) [3]: 1% and 0%
- Population Membrane Permeable-Phenotype (%) [3]: 2% and 4%
- Population Mitochondria Different-Phenotype (%) [3]: 0% and 2%
- Population Mitotic Cells (%) [3]: 18% and 16%
- Population Normal (%) [3]: 98% and 100%
- Population Pyknosed Nuclei (%) [3]: 10% and 4%
- Population Tubulin-Different-Phenotype (%) [3]: 2% and 3%
- Total Cell Count [3]: 219 and 121
- Population Apoptotic (%) [4]: 76% and 100%
- Population Fragmented Nuclei (%) [4]: 20% and 7%
- Population Healthy Nuclei (%) [4]: 58% and 86%
- Population Hoechst High Intensity Objects (%) [4]: 3% and 1%
- Population Membrane Permeable-Phenotype (%) [4]: 22% and 9%
- Population Mitochondria Different-Phenotype (%) [4]: 12%
- Population Mitotic Cells (%) [4]: 24% and 0%
- Population Normal (%) [4]: 96% and 98%
- Population Tubulin-Different-Phenotype (%) [4]: 13% and 6%
- Total Cell Count [4]: 245 and 156
- Population Apoptotic (%) [5]: 94% and 100%
- Population Fragmented Nuclei (%) [5]: 18% and 15%
- Population Healthy Nuclei (%) [5]: 69% and 77%
- Population Hoechst High Intensity Objects (%) [5]: 2%
- Population Membrane Permeable-Phenotype (%) [5]: 6% and 2%
- Population Mitochondria Different-Phenotype (%) [5]: 0% and 2%
- Population Mitotic Cells (%) [5]: 5% and 0%
- Population Normal (%) [5]: 97%
- Population Pyknosed Nuclei (%) [5]: 11% and 6%
- Population Tubulin-Different-Phenotype (%) [5]: 2%
- Total Cell Count [5]: 352 and 181
- Population Apoptotic (%) [6]: 90% and 96%
- Population Fragmented Nuclei (%) [6]: 26% and 12%
- Population Healthy Nuclei (%) [6]: 54% and 74%
- Population Hoechst High Intensity Objects (%) [6]: 4% and 3%
- Population Membrane Permeable-Phenotype (%) [6]: 20% and 11%
- Population Mitochondria Different-Phenotype (%) [6]: 10% and 5%
- Population Mitotic Cells (%) [6]: 9% and 3%
- Population Normal (%) [6]: 95% and 96%
- Population Pyknosed Nuclei (%) [6]: 19% and 12%
- Population Tubulin-Different-Phenotype (%) [6]: 14% and 4%
- Total Cell Count [6]: 296 and 218
